CAL PDZ FP-1 = untagged CAL PDZ binding inhibitors, primary screen, biochemical, fluorescence polarization, HTS; Golgi-associated PDZ and coiled-coil motif-containing protein (Homo sapiens), Q9HD26; purified CAL PDZ, TMR-peptide fluorescence polarization, 1 h; inhibition, % at 24.9 µM; 300,000 tested, 0.92% active; AID 602252, 2012;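 active = mean inhibition of at least 30% with at least half of replicates also reaching 30%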;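 note: 0% = DMSO neutral control and 100% = excess unlabeled competitor peptide PRC23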
PvdQ acylase = P. aeruginosa PvdQ acylase inhibitors, primary screen, biochemical, fluorescence, plate reader and imaging, single point | PvdQ acylase [Pseudomonas aeruginosa LESB58] | purified PvdQ acylase | inhibition, % at 10 µM | 340,000 tested, 0.063% active; in the data active = inhibition above about 30%, passing the limit was not always enough;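 note: 0% = vehicle neutral wells and 100% = reference inhibitor wells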
Vif inh = HIV Vif self-association inhibitors, primary screen, imaging, HEK293T, single point; HEK293T cells, Vif self-association by quenched fluorescence, 24 h; inhibition, % at 7.49 µM; 340,000 tested, 0.35% active; AID 602346, 2012; in the data active = inhibition above about 50%, passing the limit was not always enough
N-glyco inh = increase of ERlucT glycosylation luciferase signal, primary screen, N-linked glycosylation inhibitor project, D54 ERlucT cells, luminescence, set 2. D54 ERlucT glycosylation luciferase reporter, 24 h; percent of 100 nM tunicamycin response. reporter increase, % at 12.5 µM. 360,000 tested, 0.23% active;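 active = mean luciferase reporter signal, scaled so untreated is 0 and the glycosylation-blocking control 100, at or above a set limit in every replicate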;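 note: luciferase carries N-glycosylation sites so blocking glycosylation raises the light; 0% = median of neutral control wells and 100% = median of 100 nM tunicamycin wells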
CAL PDZ FP-2 = CAL PDZ peptide-binding inhibitors, primary screen, biochemical, fluorescence polarization, Cer-tagged CAL PDZ, HTS | Golgi-associated PDZ and coiled-coil motif-containing protein (Homo sapiens), Q9HD26 | purified CAL PDZ, TMR-peptide fluorescence polarization, 1 h | inhibition, % at 20 µM | 330,000 tested, 0.02% active;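 active = highest replicate inhibition of at least 40%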;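 note: plate controls were DMSO neutral control wells for no effect and unlabeled competitor peptide control wells for full effect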
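System: purified tagged CAL PDZ domain construct (CerCALP). Schedule: 1 h incubation at room temperature before polarization reading. Medium: 25 mM sodium phosphate pH 7.4, 150 mM NaCl, TCEP, IgG, Thesit. Read-out: percent inhibition from loss of millipolarization. Measured by: FP readout, S and P plane fluorescence. Probe or stimulus: fluorescent TMR peptide probe.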
CDK5 p35 inh = inhibitors of human CDK5/p35 kinase, primary screen, biochemical, single concentration; Cyclin-dependent kinase 5 (Homo sapiens) + Cyclin-dependent kinase 5 activator 1 (Homo …; Recombinant CDK5/p35, ADP-Glo luminescence, 60 min; inhibition, % at 10 µM; 330,000 tested, 0.01% active; AID 488839, 2010;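 active = highest replicate inhibition of at least 50% and at least 75% of replicates reaching 50%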;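 note: plate controls were DMSO neutral control for no effect and GW8510 at 10 µM for full effect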
Target sequence (Q00535 whole entry, looked up): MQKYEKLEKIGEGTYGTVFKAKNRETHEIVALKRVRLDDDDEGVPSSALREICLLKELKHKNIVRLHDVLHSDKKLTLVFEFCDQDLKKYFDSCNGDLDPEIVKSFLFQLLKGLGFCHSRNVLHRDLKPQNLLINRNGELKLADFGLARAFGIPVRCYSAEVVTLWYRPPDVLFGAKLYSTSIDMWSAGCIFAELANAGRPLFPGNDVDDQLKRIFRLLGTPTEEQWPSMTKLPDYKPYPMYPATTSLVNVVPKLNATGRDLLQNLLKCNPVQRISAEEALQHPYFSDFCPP
Target sequence (Q15078 whole entry, looked up): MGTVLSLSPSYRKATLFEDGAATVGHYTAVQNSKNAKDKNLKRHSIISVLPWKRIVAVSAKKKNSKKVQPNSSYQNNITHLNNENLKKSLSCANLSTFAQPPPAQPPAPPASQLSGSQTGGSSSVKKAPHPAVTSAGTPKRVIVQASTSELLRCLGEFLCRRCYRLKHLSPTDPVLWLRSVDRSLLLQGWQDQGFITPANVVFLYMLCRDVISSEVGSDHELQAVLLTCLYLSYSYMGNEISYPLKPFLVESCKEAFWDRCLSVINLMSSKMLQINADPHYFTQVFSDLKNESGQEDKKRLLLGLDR
* hit, by the source's call; i = inactive; u = inconclusive; x = no result shown; ! = not confirmed by another sample. Shown are actives, neighbours in structure and some others; about 1.4% of the full set was active somewhere.

SMILES	CAL PDZ FP-1	PvdQ acylase	Vif inh	N-glyco inh	CAL PDZ FP-2	CDK5 p35 inh
CCCN1C(=O)/C(=C/C=C2\N(CC)c3ccccc3C2(C)C)SC1=S	1	-10	1	0	-1	2
Nc1c2c(nc3ccccc13)CCCC2	0	-9	-4	0	-1	i
COc1cc2c(cc1OC)C(c1ccccc1)N(C(=O)c1ccco1)CC2 (stereo unspecified)	x	-6	20	34*	-1	1
O=C1NC[C@H](Cc2ccccc2)N(C[C@H]2CCCN2C[C@H](Cc2ccccc2)N2C[C@H](Cc3ccc(O)cc3)N(CCc3ccccc3)C(=O)C2=O)C1=O	-5	-8	x	37*	-2	-1
Cc1cc(OCC(=O)NNC(=S)NC(=O)c2ccc(Br)o2)ccc1Cl	-14	-20	x	x	-2	2
O=C1C(Cl)=C(Nc2ccccc2)C(=O)c2ccccc21	x	-10	12	-23	-1	2
Cc1ccc(S(=O)(=O)N(C)C[C@@H]2Oc3ccc(NC(=O)CCC(F)(F)F)cc3CC(=O)N([C@@H](C)CO)C[C@@H]2C)cc1	-3	-6	x	33*	-1	-3
COc1ccc(NS(=O)(=O)c2ccc(C)c(C(=O)NCCCN3CCCC3=O)c2)cc1	8	-13	4	0	0	-1
CC(C)CCN1CCC[C@]2(N[C@H](c3ccc(C(F)(F)F)cc3)[C@@H]3C(=O)N(Cc4ccccc4)C(=O)[C@@H]32)C1=O	x	x	-4	1	x	x
CCOC(=O)[C@@H](NC(=O)/C=C/[C@H]1O[C@@H](n2ccc(=O)[nH]c2=O)[C@H](O)[C@@H]1O)C(C)C	x	x	-8	2	x	x
COc1cnc(-c2ccccn2)nc1N(C)C	73*	-9	14	-10	0	-6
O=C(COc1ccc(Cl)cc1Cl)Nc1ccc(CN2CCOCC2)cc1	84*	-13	-6	-4	0	1
Cc1ccc(C(=O)NC(=S)NCC(=O)c2ccccc2)cc1	33*	-13	14	-1	x	1
CC(C)c1ccc(NC(=O)c2n[nH]c(=O)c3ccccc23)cc1	35*	-15	-2	0	-1	0
CC(C)(C)C(=O)N1CCC2CC1c1cc(Cl)ccc12 (stereo unspecified)	-6	-18	x	-2	0	0
CC(C)CNC(=O)CSc1ccc(S(=O)(=O)N2CCN(C)CC2)cn1	39*	-17	-3	2	0	-1
Cc1cccc2c(N)c3c(nc12)N(C)CC3	0	-6	-4	30*	0	1
CC(NC(=S)NC(=O)c1ccccc1Br)c1ccccc1 (stereo unspecified)	77*	-14	0	3	x	3
NNC(=O)c1ccc(S(=O)(=O)N2CCc3ccccc32)cc1	-3	-2	23	-2	-1	-2
C=CCN1C=CC=C/C1=C1\SC(=S)N(C)C1=O	35*	-10	-10	0	-1	-2
O=C(Oc1ccc(Cl)c2cccnc12)c1cccnc1	52*	-19	-8	9	x	-2
O=C(O)/C=C/c1ccc([N+](=O)[O-])o1	1	-12	2	-3	1	0
COc1cc(OC)cc(C(=O)Nc2ccccc2C(=O)NC2CC2)c1	7	-14	-6	6	-1	3
Cc1cc(C)c(C#N)c(Nc2ccccc2C)n1	-4	-8	-9	2	-1	1
CCCc1cc(=O)[nH]c(SCC(=O)Nc2cc(S(=O)(=O)N3CCCCC3)ccc2C)n1	-4	-1	16	-1	-1	0
SMILES	CAL PDZ FP-1	PvdQ acylase	Vif inh	N-glyco inh	CAL PDZ FP-2	CDK5 p35 inh
Nc1c2ccccc2nc2ccccc12	-5	-12	-7	33*!	-5	-1
CCc1nnc(NS(=O)(=O)c2ccc(NC(=O)c3ccccc3OC)cc2)s1	3	4	6	1	0	-2
O=C(CSc1ccc(-c2cccc([N+](=O)[O-])c2)nn1)N1CCCC1	65*	-15	-5	2	x	-1
COc1ccc(-c2nsc(SCC(=O)Nc3cc(C)on3)n2)cc1	-5	-5	-2	-2	-2	0
COC(=O)C1C(O)=C(C=NCc2ccccc2)C(=O)CC1(C)C (stereo unspecified)	1	-12	6	-1	0	-1
CN(C)C(=O)CN1c2cccc3cccc(c23)S1(=O)=O	31*	-16	18	0	-1	0
CC1CN(S(=O)(=O)c2ccc(CN3C(=O)c4cccnc4C3=O)s2)c2ccccc2O1 (stereo unspecified)	52*	-6	24	0	0	-3
Cc1ccc(NC(=O)COC(=O)Cc2c[nH]c3ccccc23)cc1C	4	9	u	1	-2	1
COCCNC(=O)NC1(C(F)(F)F)Oc2ccc(Cl)cc2O1 (stereo unspecified)	-16	-7	19	-5	-4	0
COc1ccc2c(c1)c1ccc3c(c1n2C)C(=O)C=CC3=O	4	2	x	28*	2	1
CCc1nnc(NC(=O)CSc2nc(-c3ccc(OC)cc3)ns2)s1	51*	-18	-9	3	0	0
O=C(NCc1ccccc1)c1cc(C2COCCN2C(=O)C2CC2)on1 (stereo unspecified)	x	x	-13	0	x	x
CCOC(=O)c1ccc(N=c2sc(C(=O)OC)cc(=O)n2CCCN2CCOCC2)cc1	-5	-15	-11	16	-1	0
Cc1ccnn1CC(=O)N/N=C/c1cccs1	-1	12	9	1	-1	-1
CN(c1ncnc(N)c1[N+](=O)[O-])C1CCCCC1	-2	38*	-22	-13	-3	3
COc1ccc(CNC(=O)CCS(=O)(=O)c2ccc3c(c2)oc(=O)n3C)cc1	-1	-11	-9	4	-1	-2
COc1ccc(NC(=O)C2CCN(S(=O)(=O)c3ccc(Cl)c(C(F)(F)F)c3)CC2)cn1	x	x	x	1	x	x
O=[N+]([O-])c1cc(S(=O)(=O)C(F)(F)F)ccc1Sc1nc2ccccc2[nH]1	-2	-19	11	68*	2	1
